Shown are actives, neighbours in structure and some others; about 1.5% of the full set was active somewhere.
Mot1-301 SUMO – inhibitors of SUMOylation pathway: yeast Mot1-301 growth rescue; S. cerevisiae Mot1-301 growth rescue, ATP luminescence, 38.5C; percent above DMSO median, 100 means doubled; growth rescue, % at 18.8 µM; 320,000 tested, 1% active;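 active = every valid replicate shows activation above 250% relative to neutral control wells; inactive = the rest, any valid replicate at or below 250%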
C2C12 statin – suppression of simvastatin myotoxicity; rescue of ATP level, % at 7.49 µM; C2C12 myotubes + simvastatin, ATP luminescence, 48 h; scaled: DMSO 0, geranylgeraniol control 100; 330,000 tested, 0.78% active;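 active = mean ATP rescue above about 67%, or every replicate alone reaching that limit, limit read from the data, passing the limit was not always enough; inconclusive = no clear call, values can overlap the other calls; inactive = mean under the limit and some replicate under it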;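 also: myotubes were challenged with 10 µM simvastatin during compound exposure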
Cneo AK release – causes C. neoformans cell lysis | AID 651654 | adenylate kinase release luminescence, 4 h; normalised: neutral wells 0, clomiphene wells 100 | lysis activity, % at 15 µM | 360,000 tested, 0.2% active;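 active = mean lysis activity across replicates of at least 80%, whatever share of replicates individually reach that level; inactive = mean lysis activity below 80%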
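Test system: log-phase Cryptococcus neoformans yeast cells. Input: 5 × 10^6 yeast cells/mL. Medium: fresh YPD growth medium. Doses: single dose. Incubation: static 4 h at 37 °C with compound, 1 h detection. Measured by: luminescent adenylate kinase detection reagent. Read-out: signal increase indicating cell lysis. Benchmarks: Clomiphene.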
Numbers stand for hits; - = inactive; ? = inconclusive; . = no result given.

SMILES | Mot1-301 SUMO | C2C12 statin | Cneo AK release
COc1ccc(S(=O)(=O)Nc2ccc3c(c2)C(=O)N([C@@H](C)CO)C[C@H](C)[C@H](CN(C)C(=O)Nc2c(C)noc2C)O3)cc1 | . | . | -
CCNC(=O)C[C@H]1CC[C@H]2[C@H](COc3ccc(NC(=O)c4cccc(C(F)(F)F)c4)cc3C(=O)N2C)O1 | . | - | -
CO[C@H]1CN(C)C(=O)c2cc(NC(C)=O)ccc2OC[C@@H](C)N(Cc2ccccn2)C[C@H]1C | . | - | -
Fc1ccccc1NC(=S)NCCc1cccc(Cl)c1 | - | - | 97
Cc1cccc(S(=O)(=O)N2C[C@H](O)COC[C@@H]3O[C@H](CC(=O)Nc4ccc(-c5ccccc5)cc4)CC[C@H]32)c1 | . | - | -
O=C(CSc1nc2c(sc3ccccc32)c(=O)n1Cc1ccccc1)NCC1CCCO1 (centres undefined) | - | . | .
Cc1cccc(NC(=O)c2onc3c2CCCC3)n1 | - | . | -
C[C@H](CO)N1C[C@H](C)[C@@H](CN(C)S(C)(=O)=O)Oc2ccc(NC(=O)Nc3cccc4ccccc34)cc2CC1=O | . | - | -
CC(C)(C)OC(=O)NCCCCCNC(=O)c1[nH]cnc1C(=O)N[C@@H](Cc1ccccc1)C(=O)OCc1ccccc1 | - | 132 | -
Cc1ccc2c(c1)=N/C(=N\c1[nH]c(O)c3ccccc13)N=2 | . | - | -
O=C(C1CCN(S(=O)(=O)c2ccccc2)CC1)N1CCN(c2ccccc2F)CC1 | - | - | -
CCOC(=O)C1C(c2cc(OC)c(OC)c(OC)c2)NC(=S)NC1(O)C(F)(F)F (centres undefined) | - | 100.6 | -
Cc1cc(C(=O)Nc2cccc3c2O[C@H](CN(C)S(=O)(=O)c2c(C)noc2C)[C@H](C)CN([C@H](C)CO)C3=O)n(C)n1 | . | - | -
Cc1noc(C)c1NC(=O)N(C)C[C@H]1OCCCC[C@H](C)Oc2ccc(NS(=O)(=O)c3cccs3)cc2C(=O)N([C@H](C)CO)C[C@@H]1C | . | . | -
Oc1[nH]c(N=C2N=c3ccccc3=N2)c2ccccc12 | 293 | - | -
CCOc1ccc(CCNC(=O)C2CCCN(c3ncnc4c3nc3n4CCCCC3)C2)cc1 (centres undefined) | - | 76 | -
N/C(=N\OC(=O)c1ccc(Cl)cc1)c1nonc1N | 294 | - | -
CCCNC(=O)C[C@@H]1C[C@H]2c3cc(NC(=O)Cc4ccncc4)ccc3O[C@H]2[C@H](CO)O1 | . | - | -
C[C@@H]1CN([C@@H](C)CO)C(=O)Cc2cc(NS(C)(=O)=O)ccc2O[C@H]1CN(C)S(=O)(=O)c1ccccc1 | . | - | -
COc1ccc(Cl)cc1NC(=O)C(C)Sc1nncn1C (centres undefined) | - | 130.5 | -
O=C(O)c1cn(Cc2cccnc2)c(=O)c2ccccc12 | - | . | .
C[C@@H](NC(=O)C[C@H]1CC[C@@H](NC(=O)c2cccnc2)[C@@H](CO)O1)c1ccccc1 | . | - | -
C[C@@H]1CN([C@@H](C)CO)C(=O)c2cccc(NS(=O)(=O)c3ccc(F)cc3)c2O[C@@H]1CN(C)C(=O)Nc1ccccc1 | . | - | -
CO[C@@H]1CN(C)C(=O)c2cc(NC(C)=O)ccc2OC[C@@H](C)N(C(=O)c2cnccn2)C[C@@H]1C | . | - | -
C[C@H](CO)N1C[C@H](C)[C@H](CN(C)CC2CCCCC2)Oc2c(NS(C)(=O)=O)cccc2C1=O | . | - | 91
SMILES | Mot1-301 SUMO | C2C12 statin | Cneo AK release
C[C@@H]1CN([C@@H](C)CO)C(=O)c2cc(NC(=O)CCC(F)(F)F)ccc2O[C@@H](C)CCCCO[C@@H]1CN(C)Cc1ccccc1 | . | - | .
Cc1cc(N)c(NC2=CC(=O)CC(C)(C)C2)cc1C | . | 138 | -
COc1ccccc1-n1cccc1C=O | 659 | . | .
C[C@@H]1CN([C@@H](C)CO)C(=O)c2cc(C#C[C@@H](C)O)cnc2O[C@H]1CN(C)C(=O)Nc1ccc(F)cc1 | . | - | -
C=CCn1c(-c2cccnc2Cl)nc2cc(Cl)c(Cl)cc21 | - | - | -
O=C(O)Cn1cc(/C=C2\SC(=O)N(c3ccccc3)C2=O)c2ccccc21 | 672.4 | - | -
Cc1cc(N2CCN(c3ccccc3)CC2)n2nnnc2n1 | - | 149.3 | -
Cc1cccc(NC(=O)Nc2ccc3c(c2)C(=O)N(C)[C@H]2CC[C@H](CC(=O)NCc4ccccc4Cl)O[C@@H]2CO3)c1 | . | - | -
COc1ccc(-c2ncc3ccccn23)cc1 | - | 99 | -
O=C(C[C@H]1CC[C@@H](NC(=O)NC2CCCCC2)[C@@H](CO)O1)NCc1ccccc1 | . | - | -
Fc1ccc(CNc2nc(-c3ccco3)cc(C(F)(F)F)n2)cc1 | - | . | -
Cc1cc(=O)n2[nH]c(=O)c(N=Nc3ccccc3)c2[nH]1 | - | - | -
O=C1C2C=C(I)[C@H](C[C@@H]2OCCCCCCO)[C@@]12CO2 | . | . | -
CCCCCCCCn1cc(C(C)=O)c(=O)[nH]c1=O | - | - | -
Cc1ccccc1NC(=O)c1onc2c1CCCC2 | - | 140 | .
C[C@@H]1CN([C@H](C)CO)C(=O)c2cc(NC(=O)CCC(F)(F)F)ccc2O[C@H]1CN(C)S(=O)(=O)c1cn(C)cn1 | . | - | -
C/C(=N\NC(=O)c1ccc(Cl)cc1)c1cccc(NC(=O)c2cccnc2)c1 | - | - | -
Cc1ccc(NC(=O)Cn2c(=O)cnc3ccccc32)cc1S(=O)(=O)N1CCCCC1 | . | - | -
O=C1NC2(CCCCCC2)Cc2ccccc21 | - | - | -
CC(C)NC(=O)Nc1ccc2c(c1)C(=O)N([C@@H](C)CO)C[C@@H](C)[C@@H](CN(C)C(=O)c1ccncc1)OCCCC[C@@H](C)O2 | . | . | 111
COc1ccc(/C=C(\NC(=O)c2ccccc2)C(=O)NC2CCS(=O)(=O)C2)cc1 (centres undefined) | 269 | . | -
CC(C)NC(=O)Nc1ccc2c(c1)C(=O)N([C@H](C)CO)C[C@H](C)[C@@H](CN(C)C(=O)NC(C)C)OCCCC[C@H](C)O2 | . | . | 113
COc1cccc(CNC(=O)CCC2CCCN(C(=O)C3=CC(=O)CC(C)(C)O3)C2)c1 (centres undefined) | - | 79 | -
COC(=O)c1ccc(CN2CCN(C3CCCC3)C(CCO)C2)cc1 (centres undefined) | - | - | -
C[C@H](CO)N1C[C@H](C)[C@H](CN(C)CC2CCCCC2)Oc2ccc(NC(=O)Nc3ccc4c(c3)OCO4)cc2C1=O | . | - | 83
C[C@H](CO)N1C[C@H](C)[C@@H](CN(C)S(C)(=O)=O)OCCCC[C@H](C)Oc2ccc(NS(=O)(=O)c3ccc(F)cc3)cc2C1=O | . | - | -
CNC(=O)Cn1ncc2c(C)n(Cc3ccc(C)cc3)c(C)c2c1=O | - | 120 | -
COc1ccc(C(=O)NCc2cccnc2)cc1Br | - | - | -
